System: Fibroblast
Experiment: Multiplex assay against human fibroblast
Assay type: toxicity, cell-based
Method in brief: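 Cells stained live at seeding with Hoechst33342, BioTracker Green Microtubule Cytoskeleton Dye, MitoTracker Red and Annexin V Alexa Fluor 680 were imaged on a CQ1 microscope at 37°C and 5% CO2 after compound addition. Their classification by CellPathfinder machine-learning gating ran from Hoechst high-intensity objects versus normal cells, to healthy, pyknosed or fragmented nuclei among normal cells, to mitotic or apoptotic among pyknosed cells. Tubulin, mitochondrial-mass and membrane-permeability phenotypes are per cents of healthy-nucleus cells.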

[1] = 12 h, 1 µM, compound concentration 1 uM, replicate 1
[2] = 12 h, 1 µM, compound concentration 1 uM, replicate 2
[3] = 12 h, 10 µM, compound concentration 10 uM, replicate 1
[4] = 12 h, 10 µM, compound concentration 10 uM, replicate 2
[5] = 24 h, 1 µM, compound concentration 1 uM, replicate 1
[6] = 24 h, 1 µM, compound concentration 1 uM, replicate 2
[7] = 24 h, 10 µM, compound concentration 10 uM, replicate 1
[8] = 24 h, 10 µM, compound concentration 10 uM, replicate 2
[9] = 48 h, 1 µM, compound concentration 1 uM, replicate 1
[10] = 48 h, 1 µM, compound concentration 1 uM, replicate 2
[11] = 48 h, 10 µM, compound concentration 10 uM, replicate 1
[12] = 48 h, 10 µM, compound concentration 10 uM, replicate 2

## COc1cc(-n2cnc3cc(-c4ccc(Cl)cc4)sc3c2=O)ccc1OCCN1CCCC1
[1]
  Population Apoptotic (%): 52%
  Population Fragmented Nuclei (%): 32%
  Population Healthy Nuclei (%): 49%
  Population Hoechst High Intensity Objects (%): 13%
  Population Membrane Permeable-Phenotype (%): 23%
  Population Mitochondria Different-Phenotype (%): 13%
  Population Mitotic Cells (%): 47%
  Population Normal (%): 86%
  Population Pyknosed Nuclei (%): 18%
  Population Tubulin-Different-Phenotype (%): 38%
  Total Cell Count: 121
[2]
  Population Apoptotic (%): 71%
  Population Fragmented Nuclei (%): 11%
  Population Healthy Nuclei (%): 77%
  Population Hoechst High Intensity Objects (%): 16%
  Population Membrane Permeable-Phenotype (%): 10%
  Population Mitochondria Different-Phenotype (%): 44%
  Population Mitotic Cells (%): 28%
  Population Normal (%): 84%
  Population Pyknosed Nuclei (%): 11%
  Population Tubulin-Different-Phenotype (%): 34%
  Total Cell Count: 78
[3]
  Population Apoptotic (%): 62%
  Population Fragmented Nuclei (%): 33%
  Population Healthy Nuclei (%): 26%
  Population Hoechst High Intensity Objects (%): 14%
  Population Membrane Permeable-Phenotype (%): 21%
  Population Mitochondria Different-Phenotype (%): 53%
  Population Mitotic Cells (%): 37%
  Population Normal (%): 85%
  Population Pyknosed Nuclei (%): 40%
  Population Tubulin-Different-Phenotype (%): 87%
  Total Cell Count: 141
[4]
  Population Apoptotic (%): 26%
  Population Fragmented Nuclei (%): 22%
  Population Healthy Nuclei (%): 57%
  Population Hoechst High Intensity Objects (%): 8%
  Population Membrane Permeable-Phenotype (%): 34%
  Population Mitochondria Different-Phenotype (%): 93%
  Population Mitotic Cells (%): 73%
  Population Normal (%): 91%
  Population Pyknosed Nuclei (%): 19%
  Population Tubulin-Different-Phenotype (%): 97%
  Total Cell Count: 75
[5]
  Population Apoptotic (%): 38%
  Population Fragmented Nuclei (%): 36%
  Population Healthy Nuclei (%): 47%
  Population Hoechst High Intensity Objects (%): 17%
  Population Membrane Permeable-Phenotype (%): 17%
  Population Mitochondria Different-Phenotype (%): 5%
  Population Mitotic Cells (%): 61%
  Population Normal (%): 82%
  Population Pyknosed Nuclei (%): 15%
  Population Tubulin-Different-Phenotype (%): 32%
  Total Cell Count: 142
[6]
  Population Apoptotic (%): 62%
  Population Fragmented Nuclei (%): 16%
  Population Healthy Nuclei (%): 71%
  Population Hoechst High Intensity Objects (%): 10%
  Population Membrane Permeable-Phenotype (%): 6%
  Population Mitochondria Different-Phenotype (%): 25%
  Population Mitotic Cells (%): 37%
  Population Normal (%): 89%
  Population Pyknosed Nuclei (%): 12%
  Population Tubulin-Different-Phenotype (%): 21%
  Total Cell Count: 83
[7]
  Population Apoptotic (%): 92%
  Population Fragmented Nuclei (%): 32%
  Population Healthy Nuclei (%): 15%
  Population Hoechst High Intensity Objects (%): 16%
  Population Membrane Permeable-Phenotype (%): 25%
  Population Mitochondria Different-Phenotype (%): 43%
  Population Mitotic Cells (%): 7%
  Population Normal (%): 83%
  Population Pyknosed Nuclei (%): 51%
  Population Tubulin-Different-Phenotype (%): 93%
  Total Cell Count: 125
[8]
  Population Apoptotic (%): 47%
  Population Fragmented Nuclei (%): 24%
  Population Healthy Nuclei (%): 52%
  Population Hoechst High Intensity Objects (%): 14%
  Population Membrane Permeable-Phenotype (%): 42%
  Population Mitochondria Different-Phenotype (%): 89%
  Population Mitotic Cells (%): 52%
  Population Normal (%): 85%
  Population Pyknosed Nuclei (%): 23%
  Population Tubulin-Different-Phenotype (%): 81%
  Total Cell Count: 74
[9]
  Population Apoptotic (%): 81%
  Population Fragmented Nuclei (%): 39%
  Population Healthy Nuclei (%): 48%
  Population Hoechst High Intensity Objects (%): 18%
  Population Membrane Permeable-Phenotype (%): 9%
  Population Mitochondria Different-Phenotype (%): 4%
  Population Mitotic Cells (%): 18%
  Population Normal (%): 81%
  Population Pyknosed Nuclei (%): 11%
  Population Tubulin-Different-Phenotype (%): 22%
  Total Cell Count: 166
[10]
  Population Apoptotic (%): 33%
  Population Fragmented Nuclei (%): 36%
  Population Healthy Nuclei (%): 61%
  Population Hoechst High Intensity Objects (%): 15%
  Population Membrane Permeable-Phenotype (%): 16%
  Population Mitochondria Different-Phenotype (%): 3%
  Population Mitotic Cells (%): 66%
  Population Normal (%): 84%
  Population Pyknosed Nuclei (%): 2%
  Population Tubulin-Different-Phenotype (%): 51%
  Total Cell Count: 160
[11]
  Population Apoptotic (%): 93%
  Population Fragmented Nuclei (%): 52%
  Population Healthy Nuclei (%): 26%
  Population Hoechst High Intensity Objects (%): 37%
  Population Membrane Permeable-Phenotype (%): 23%
  Population Mitochondria Different-Phenotype (%): 47%
  Population Mitotic Cells (%): 6%
  Population Normal (%): 62%
  Population Pyknosed Nuclei (%): 20%
  Population Tubulin-Different-Phenotype (%): 85%
  Total Cell Count: 124
[12]
  Population Apoptotic (%): 63%
  Population Fragmented Nuclei (%): 36%
  Population Healthy Nuclei (%): 53%
  Population Hoechst High Intensity Objects (%): 32%
  Population Mitochondria Different-Phenotype (%): 30%
  Population Mitotic Cells (%): 36%
  Population Normal (%): 67%
  Population Pyknosed Nuclei (%): 9%
  Total Cell Count: 167

Reference: ChEMBL document CHEMBL4689842, “EUbOPEN Chemogenomics Library wave 1” (2021)
